This is a sample that favours compounds with a hit; in the whole collection about 4.5% have one here.
CHOP inhibitor = inhibitors of CHOP induction in ER stress response. CHO-K1 CHOP-promoter luciferase, tunicamycin-induced, 15-18 h. inhibition, % at 10 µM. 220,000 tested, 3.8% active. AID 2732;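 active = compounds that reduced the stress-induced luciferase reporter signal by more than about 70% of percent inhibition, limit read from the data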;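 also: 0% = tunicamycin plus vehicle and 100% = wells without tunicamycin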
CHOP UPR activ = activators of apoptotic arm of unfolded protein response (CHOP). CHO-CHOP luciferase reporter, UPR activation, luminescence; percent of tunicamycin response over DMSO baseline. activation, % at 10 µM. 330,000 tested, 0.34% active;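 active = at 10 µM dose, activation of 40% or more, normalized to positive control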;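 also: 100% = tunicamycin at 10 µg/mL and 0% = DMSO alone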
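Test system: CHO CHOP reporter cells. Input: 500 CHO-CHOP cells per well. Medium: F12 with 10% FBS. Technique: luciferase luminescence. Measure: percent activation relative to tunicamycin control. Dosing: 10 µM compound, 0.5% DMSO. Timing: 16-18 h cell attachment, then 6 h compound exposure, 37 °C.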
M18AAP inhibitor = blocks P. falciparum M18 aspartyl aminopeptidase. recombinant PfM18AAP, H-Glu-NHMec fluorogenic cleavage. 290,000 tested, 1.2% active. inhibition, % at 7.35 µM. AID 1822;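 active = inhibition above the campaign mean inhibition over all tested compounds plus 3 SD, cut at about 28% in these data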;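 also: 0% = plate median of test compound wells and 100% = 2 mM ZnCl2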
UPR XBP1 act = activators of adaptive arm of unfolded protein response (XBP1). CHO-XBP1 luciferase reporter, IRE1-XBP1 UPR activation, luminescence; percent of tunicamycin response, DMSO as zero. activation, % at 20 µM. 330,000 tested, 0.33% active;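 active = versus positive control, 20 µM dose yields 30% or more activation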;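 also: 100% = tunicamycin at 10 µg/mL and 0% = DMSO only wells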
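Material: CHO-XBP1 cells stably carrying IRE1-XBP1-driven luciferase reporter | Medium: F12 with 10% serum | Compound dosing: 20 µM single concentration, DMSO 1% | Incubation: Overnight seeding at 37 °C, 6 h compound treatment at 37 °C | Detection: Steady-Glo luminescence read | Read-out basis: % activation of reporter signal versus tunicamycin and DMSO controls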
HCV NS3 hel inh = inhibitors of Hepatitis C virus NS3 helicase; inhibition, % at 10.9 µM; 290,000 tested, 0.56% active; NS3 helicase DNA unwinding, Cy5 molecular beacon fluorescence;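 active = inhibition above the mean of all tested compounds plus 3 SD, set per campaign, cut at about 35% in these data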;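 also: 0% = DMSO wells and 100% = thioflavine S control wells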
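test system = hepatitis C virus NS3 helicase domain fragment enzyme | reagent = annealed dual-labelled DNA beacon duplex, ATP-started | times = 1 h at 25 °C | detection = Cy5 fluorescence, 0 and 60 min reads | read-out basis = percent inhibition from t60/t0 fluorescence ratio | control set = DMSO and thioflavine S | replication = one well per compound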
p97 inhibitor = human p97 ATPase inhibition | P55072 | recombinant p97 ATPase, Kinase-Glo ATP luminescence, 3 h | inhibition, % at 8 µM | 220,000 tested, 0.42% active | AID 1481; in the data active = inhibition above about 15%;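 also: 0% = DMSO vehicle and 100% = wells lacking enzyme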
Target sequence (P55072 whole entry, looked up): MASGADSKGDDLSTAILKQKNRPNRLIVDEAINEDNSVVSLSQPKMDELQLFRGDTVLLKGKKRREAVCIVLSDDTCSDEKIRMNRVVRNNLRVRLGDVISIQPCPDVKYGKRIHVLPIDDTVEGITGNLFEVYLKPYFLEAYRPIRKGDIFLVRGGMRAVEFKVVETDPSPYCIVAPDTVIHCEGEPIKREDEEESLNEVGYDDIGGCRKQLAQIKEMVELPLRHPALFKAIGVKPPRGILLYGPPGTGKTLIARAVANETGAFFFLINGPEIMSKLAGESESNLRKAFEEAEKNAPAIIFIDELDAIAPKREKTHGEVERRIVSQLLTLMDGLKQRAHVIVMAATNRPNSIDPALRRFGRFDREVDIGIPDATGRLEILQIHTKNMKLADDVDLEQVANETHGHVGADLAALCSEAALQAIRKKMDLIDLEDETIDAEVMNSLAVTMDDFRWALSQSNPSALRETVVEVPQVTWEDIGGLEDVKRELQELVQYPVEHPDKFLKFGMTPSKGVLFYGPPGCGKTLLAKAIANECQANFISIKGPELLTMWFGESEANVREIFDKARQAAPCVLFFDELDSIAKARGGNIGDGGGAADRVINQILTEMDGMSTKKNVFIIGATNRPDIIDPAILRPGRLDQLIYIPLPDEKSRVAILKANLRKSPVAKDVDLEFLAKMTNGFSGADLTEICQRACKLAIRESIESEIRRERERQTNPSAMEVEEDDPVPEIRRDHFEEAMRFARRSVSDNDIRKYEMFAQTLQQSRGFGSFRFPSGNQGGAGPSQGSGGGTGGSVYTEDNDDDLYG
CHOP confirm = confirmation of CHOP induction inhibitors; shares compounds with CHOP inhibitor; CHO-CHOP promoter luciferase reporter, tunicamycin-induced, luminescence; inhibition, % at 10 µM; 2,100 tested, 45% active;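 active = mean of three repeat readings of reporter signal inhibition above a set limit, cut at about 70% in these data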;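 also: 0% = tunicamycin plus vehicle and 100% = wells lacking tunicamycin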
Starred values were filed as active, the others as inactive; / = not tested or not shown.

SMILES	CHOP inhibitor	CHOP UPR activ	M18AAP inhibitor	UPR XBP1 act	HCV NS3 hel inh	p97 inhibitor	CHOP confirm
COc1ccc(NC(=O)/C(Cl)=C(/Cl)S(=O)Cc2ccc(Cl)cc2)cn1 (centres undefined)	107*	-11	-40	-9	-12	20*	140*
O=C(/C=C/Nc1ccc(S(=O)(=O)Nc2ncccn2)cc1)c1ccc(Cl)c(Cl)c1	102*	1	-6	-1	0	-1	5
O=c1c(Cl)nc2cc(Cl)ccc2n1CCNc1ncc(C(F)(F)F)cc1Cl	107*	-12	-1	-9	1	5	128*
CC(C)Oc1ccc(CNC(=S)N/N=C/c2ccc([N+](=O)[O-])cc2)cc1	98*	1	-6	0	-11	2	102*
O=C1CC(c2ccccc2Br)c2cc3c(cc2N1)CCC3 (centres undefined)	101*	-1	1	-1	-1	3	41
CC(C)c1ccccc1NC(=O)COc1ccc(C(=O)NCCc2ccccc2)cc1	107*	-1	-13	-1	-9	-5	31
Cc1ccc(C(=O)Oc2oc(-c3ccco3)nc2C=Nc2ccc(Cl)cc2)cc1	101*	31	6	7	-4	1	0
COc1cc(/C=N/N(c2ccccc2)c2ccccc2)ccc1O	/	6	13	0	-5	/	/
CC(C)c1cc(=O)n2[nH]c(SCc3ccccc3)nc2n1	/	2	3	-4	13	/	/
O=C(Nc1ccc(Cl)cc1Cl)c1cc2ccccc2o1	/	5	0	-1	0	/	/
Oc1cccc(C2c3[nH]c4ccccc4c3CCN2Cc2ccc3c(c2)CCO3)c1 (centres undefined)	106*	0	-13	7	-25	4	10
CCN(C(=O)Cn1c(=O)oc2ccccc21)c1ccc(C)c(C)c1	/	0	-5	3	2	/	/
COc1ccc(/C=C2/SC(=S)N(CCCC(=O)Nc3ccc(O)cc3)C2=O)cc1	99*	-6	-1	-3	4	2	118*
O=C(N/N=C/c1cc(Br)cc(Cl)c1O)c1ccc2c(c1)OCO2	/	-3	/	0	/	/	/
CC(C)n1cc(C(=O)N2CCCC(N3CCN(c4cccc(Cl)c4)CC3)C2)cn1 (centres undefined)	/	-1	0	1	-3	/	/
CCN(CC)CCN(C(=O)c1ccc(CN2CCCCC2)o1)C(C(=O)NC1CCCCC1)c1ccc(F)cc1 (centres undefined)	-11	-1	2	-3	-1	2	/
CCOC(=O)c1c2ccc(OCC(=O)N/N=C/c3ccc(Cl)cc3)cc2n2ccccc12	104*	/	1	/	-7	2	0
Cc1nn(-c2ccc3ccccc3c2)c(=O)c2ccccc12	-21	2	3	4	2	-4	/
Nc1nc2c(s1)COc1ccccc1-2	2	3	7	-2	-2	1	/
Cc1ccc(-n2c(Cl)c(Cl)nc(Cl)c2=O)cc1	110*	/	-106	/	-3	3	114*
O=C(CSc1nnc(SCc2cccc3ccccc23)s1)N/N=C/c1c[nH]c2ccccc12	105*	0	2	3	-1	-1	34
Cc1ccc(-c2nc(-c3ccccn3)no2)cc1	/	-10	-1	-10	4	-53	124*
COc1ccc(Nc2cc(Nc3ccccc3)ncn2)cc1	/	6	-1	4	-13	/	/
CC(C)Cn1c(=O)[nH]c(=O)c2c(C(F)(F)F)cc(-c3ccccc3)nc21	99*	1	-11	16	1	-1	100*
Cc1ccccc1CN1CCN(Cc2ccc3cccc(F)c3n2)CC1CCO (centres undefined)	/	0	1	-6	1	/	/
SMILES	CHOP inhibitor	CHOP UPR activ	M18AAP inhibitor	UPR XBP1 act	HCV NS3 hel inh	p97 inhibitor	CHOP confirm
O=C(COc1ccc(Cl)cc1)NCCSCc1ccccc1Cl	20	0	3	-1	-4	-7	/
C=CCn1c(SCC(=O)c2[nH]c(C)c(C(=O)OCC)c2C)nc2scc(-c3ccc(OC)c(OC)c3)c2c1=O	106*	/	-2	/	14	-9	50
O=C(Cc1cccs1)N/N=C/C(Br)=C/c1ccccc1	104*	3	16	3	9	-4	66
CCCc1nc(NCc2ccco2)c(C#N)c2c1COC(C)(C)C2	104*	2	3	2	-5	3	13
O=c1nc(SCc2c(F)cccc2Cl)nc(-c2ccc(Cl)cc2)[nH]1	101*	-1	2	0	8	-1	10
Cc1ccc(SCC(=O)Nc2ccc(-c3nc4ccccc4[nH]3)cc2)cc1	102*	4	-1	17	3	-1	6
O=C(COC(=O)/C=C/c1ccc(C(F)(F)F)cc1)NCC1CCCO1 (centres undefined)	/	1	/	2	/	/	/
COc1ccc(/C=C/C(=O)NC(=S)NNC(=O)c2cnccn2)cc1	57	-2	-12	9	-3	-2	/
CCOC(=O)/C=C/C(=O)Nc1cccc([N+](=O)[O-])c1	48	1	-15	-10	-3	6	/
CCOC(=O)c1ccc(NC(=O)c2nc[nH]c2C(=O)N[C@@H](C)C(=O)OC(C)(C)C)cc1	97*	1	/	-3	/	/	104*
Cc1cc(NC(=O)CSc2nc3ccccc3c(=O)n2-c2ccccc2)no1	39	-2	5	0	2	4	/
O=C(Nc1ccccc1C(F)(F)F)c1cnccn1	/	1	2	-3	1	/	/
COc1ccc(CN2C[C@H]3CCCN3c3cc(Br)ccc3S2(=O)=O)cc1	/	3	/	13	/	/	/
C[C@@H](C(=O)CC(=O)OC(C)(C)C)[C@@H](O)c1c(F)cccc1Cl	/	-2	7	2	35	/	/
COc1cc(/C=N/NC(=O)/C(=C\c2ccc3c(c2)OCO3)NC(=O)c2ccccc2)ccc1O	32	0	9	-1	-1	1	/
N#Cc1c(NCCN)nc(-c2ccco2)c2c1CCCC2	105*	0	6	-1	-1	-1	30
O=C(Oc1oc(-c2ccco2)nc1C=Nc1ccccc1)c1ccoc1	109*	2	-8	2	0	0	-5
O=C(c1ccc(COc2ccc(Cl)cc2)o1)N1N=C(C(F)F)CC1(O)C(F)F (centres undefined)	109*	-1	-4	-2	-12	3	130*
